pIC50: −log10 of the molar value. *1 amine or outer side, *2 acyl side, *3 side chain or, on linkers, in order; H or OH if unused. Where a SMILES comes first, the peptide text is derived from it. Bridges are numbered along the chain shown (N, C = ends). Roman numbers before positions name the chains, in order. Side-chain parts run from the residue outwards. [ ]: non-standard residue; d: D form. X4 = NC(N)=NCCC[C@@H](CN([C@@H](Cc1c[nH]cn1)C(=O)[*:2])[*:1])N[*:3]; X3 = CC(C)C[C@@H](CN([C@@H](CCCNC(=N)N)C(=O)[*:2])[*:1])N[*:3]; Dip = N[C@H](C(=O)O)C(c1ccccc1)c1ccccc1; 1Nal = N[C@@H](Cc1cccc2ccccc12)C(=O)O; 3Thi = N[C@@H](Cc1ccsc1)C(=O)O
Columns and labels:
Rattus norvegicus = assay: Tested for in vivo antisecretory potency for inhibiting VIP-induced (30 micro g/kg/h) secretion in isolated jejunum in anesthetized rats.(95% CL); assay type: functional; conditions: read-out: ID50 (the source's name)
In short: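 Rats anesthetized, saphenous vein cannulated. Isolated jejunal loop instilled with 2000 μL fluid. At the end the loop is excised, measured and weighed before and after emptying. Net water flux (μL/cm/30 min) = (F-E)2000/L; negative means absorption. 6-8 animals per dose.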

[1] = target: T1, Neuropeptide Y receptor type 2 (Rattus norvegicus, UniProt Q9ERC0); assay: Antisecretory potency, affinity for intestinal PYY of rat jejunum by using short circuit current (SCC) method.; assay type: tissue-based
[2] = target: T2, Neuropeptide Y receptor type 2 (Homo sapiens, UniProt P49146); assay: Affinity against Neuropeptide Y receptor Y2 in SK-N-BE2 cell line
T2 sequence (P49146 whole entry): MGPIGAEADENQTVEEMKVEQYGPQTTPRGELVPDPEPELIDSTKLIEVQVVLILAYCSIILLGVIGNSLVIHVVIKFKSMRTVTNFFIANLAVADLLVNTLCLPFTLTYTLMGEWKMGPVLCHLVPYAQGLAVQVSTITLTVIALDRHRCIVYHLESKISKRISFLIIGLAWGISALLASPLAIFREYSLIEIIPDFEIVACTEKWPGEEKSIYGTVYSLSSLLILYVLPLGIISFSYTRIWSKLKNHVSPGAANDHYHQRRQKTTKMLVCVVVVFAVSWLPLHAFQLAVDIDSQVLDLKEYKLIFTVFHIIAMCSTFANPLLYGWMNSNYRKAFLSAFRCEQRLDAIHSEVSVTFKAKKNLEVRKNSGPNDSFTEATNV

[3] = target: Neuropeptide Y receptor type 1 (Homo sapiens, UniProt P25929); assay: Affinity against Neuropeptide Y receptor Y1 in SK-N-MC cell line; assay type: cell-based
[4] = target: T1, Neuropeptide Y receptor type 2; assay: Tested for the affinity for intestinal PYY from rat jejunum by using short circuit current (SCC) method.

Chain of Neuropeptide Y receptor type 1 (P25929 whole entry): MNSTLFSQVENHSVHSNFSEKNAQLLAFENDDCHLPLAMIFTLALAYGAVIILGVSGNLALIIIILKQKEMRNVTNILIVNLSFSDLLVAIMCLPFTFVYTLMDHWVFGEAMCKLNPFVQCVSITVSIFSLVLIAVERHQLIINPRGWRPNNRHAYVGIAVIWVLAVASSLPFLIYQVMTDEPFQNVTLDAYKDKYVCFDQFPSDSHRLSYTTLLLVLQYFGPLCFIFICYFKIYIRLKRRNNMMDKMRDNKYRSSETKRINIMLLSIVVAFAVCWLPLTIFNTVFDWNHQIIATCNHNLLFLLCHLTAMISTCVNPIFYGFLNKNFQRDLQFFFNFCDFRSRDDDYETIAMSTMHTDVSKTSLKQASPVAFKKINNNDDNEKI
T1 sequence (Q9ERC0 whole entry): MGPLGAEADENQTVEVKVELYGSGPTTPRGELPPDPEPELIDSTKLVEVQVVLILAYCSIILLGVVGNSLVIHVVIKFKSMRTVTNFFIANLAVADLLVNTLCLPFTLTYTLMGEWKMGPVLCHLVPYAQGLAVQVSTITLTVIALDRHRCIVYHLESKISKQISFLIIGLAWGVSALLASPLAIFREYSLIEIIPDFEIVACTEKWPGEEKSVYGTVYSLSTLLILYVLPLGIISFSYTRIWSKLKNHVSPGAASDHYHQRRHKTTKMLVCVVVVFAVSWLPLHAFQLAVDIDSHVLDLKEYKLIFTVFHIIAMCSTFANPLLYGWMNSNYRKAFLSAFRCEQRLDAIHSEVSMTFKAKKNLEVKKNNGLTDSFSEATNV

| Molecule | pIC50 [1] | pIC50 [2] | pIC50 [3] | pIC50 [4] | pIC50 ([3]; sk-n-mc) | ED50 (Rattus norvegicus) |
| --- | --- | --- | --- | --- | --- | --- |
| CC(=O)N[C@@H](C)C(=O)N[C@@H](CO)C(=O)N[C@@H](CC(C)C)C(=O)N[C@@H](CCCN=C(N)N)C(=O)N[C@@H](Cc1c[nH]cn1)C(=O)N[C@@H](Cc1ccc(O)cc1)C(=O)N[C@@H](CC(C)C)C(=O)N[C@@H](CC(N)=O)C(=O)N[C@@H](Cc1c[nH]c2ccccc12)C(=O)N[C@H](C(=O)N[C@H](C(=O)N[C@@H](CCCN=C(N)N)C(=O)N[C@@H](CCC(N)=O)C(=O)N[C@@H](CCCN=C(N)N)CN[C@@H](Cc1ccc(O)cc1)C(N)=O)[C@@H](C)O)C(C)C |  |  |  |  |  | 0.00019 µmol/kg |
| CCCC[C@H](NC(=O)[C@H](CO)NC(=O)[C@H](C)NC(C)=O)C(=O)N[C@@H](CCCN=C(N)N)C(=O)N[C@@H](Cc1c[nH]cn1)C(=O)N[C@@H](Cc1ccc(O)cc1)C(=O)N[C@@H](CCCC)C(=O)N[C@@H](CC(N)=O)C(=O)N[C@@H](Cc1c[nH]c2ccccc12)C(=O)N[C@@H](CCC)C(=O)N[C@H](C(=O)N[C@@H](CCCN=C(N)N)C(=O)N[C@@H](CCC(N)=O)C(=O)N[C@@H](CCCN=C(N)N)C(=O)N[C@@H](Cc1ccc(O)cc1)C(N)=O)[C@@H](C)O |  |  |  |  |  | 1.3e-05 µmol/kg |
| CCCC[C@H](NC(=O)[C@H](CO)NC(=O)[C@H](C)NC(C)=O)C(=O)N[C@@H](CCCN=C(N)N)C(=O)N[C@@H](Cc1c[nH]cn1)C(=O)N[C@@H](Cc1ccc(O)cc1)C(=O)N[C@@H](CCCC)C(=O)N[C@@H](CC(N)=O)C(=O)N[C@@H](Cc1c[nH]c2ccccc12)C(=O)N[C@@H](CCC)C(=O)N[C@H](C(=O)N[C@@H](CCCN=C(N)N)C(=O)N[C@@H](CCC(N)=O)C(=O)N[C@@H](CCCN=C(N)N)CN[C@@H](Cc1ccc(O)cc1)C(N)=O)[C@@H](C)O | 9.51 | 8.76 | 5.80 |  |  | 5.9e-05 µmol/kg |
| CNC(=O)[C@H](Cc1ccc(O)cc1)NC(=O)[C@H](CCCNC(=N)N)NC(=O)[C@H](CCC(N)=O)NC(=O)[C@H](CCCNC(=N)N)NC(=O)[C@@H](NC(=O)[C@@H](NC(=O)[C@H](CC(C)C)NC(=O)[C@H](CC(N)=O)NC(=O)[C@H](CC(C)C)NC(=O)[C@H](Cc1c[nH]c2ccccc12)NC(=O)[C@H](Cc1cnc[nH]1)NC(=O)[C@H](CCCNC(=N)N)NC(=O)[C@H](CC(C)C)NC(=O)[C@H](CO)NC(=O)[C@H](C)NC(C)=O)C(C)C)[C@@H](C)O (Ac-ASLRHWLNLVTRQRY-NHMe) |  | < 7.00 | < 6.00 | < 7.00 |  |  |
| CC(=O)N[C@@H](C)C(=O)N[C@@H](CO)C(=O)N[C@@H](CC(C)C)C(=O)N[C@@H](CCCN=C(N)N)C(=O)N[C@@H](Cc1c[nH]cn1)C(=O)N[C@@H](Cc1cccc2ccccc12)C(=O)N[C@@H](CC(C)C)C(=O)N[C@@H](CC(N)=O)C(=O)N[C@@H](CC(C)C)C(=O)N[C@H](C(=O)N[C@H](C(=O)N[C@@H](CCCN=C(N)N)C(=O)N[C@@H](CCC(N)=O)C(=O)N[C@@H](CCCN=C(N)N)C(=O)N[C@@H](Cc1ccc(O)cc1)C(N)=O)[C@@H](C)O)C(C)C (Ac-ASLRH[1Nal]LNLVTRQRY-NH2) | 8.18 | 8.15 | 7.05 |  |  |  |
| CC(=O)N[C@@H](C)C(=O)N[C@@H](CO)C(=O)N[C@@H](CC(C)C)C(=O)N[C@@H](CCCNC(=N)N)C(=O)N[C@@H](Cc1cnc[nH]1)C(=O)N[C@H](C(=O)N[C@@H](CC(C)C)C(=O)N[C@@H](CC(N)=O)C(=O)N[C@@H](CC(C)C)C(=O)N[C@H](C(=O)N[C@H](C(=O)N[C@@H](CCCNC(=N)N)C(=O)N[C@@H](CCC(N)=O)C(=O)N[C@@H](CCCNC(=N)N)C(=O)N[C@@H](Cc1ccc(O)cc1)C(N)=O)[C@@H](C)O)C(C)C)C(c1ccccc1)c1ccccc1 (Ac-ASLRH[Dip]LNLVTRQRY-NH2) | 7.78 | 8.00 | 6.35 |  |  |  |
| CC(=O)N[C@@H](C)C(=O)N[C@@H](CO)C(=O)N[C@H](CN[C@@H](CCCNC(=N)N)C(=O)N[C@@H](Cc1cnc[nH]1)C(=O)N[C@@H](Cc1ccc(O)cc1)C(=O)N[C@@H](CC(C)C)C(=O)N[C@@H](CC(N)=O)C(=O)N[C@@H](CC(C)C)C(=O)N[C@H](C(=O)N[C@H](C(=O)N[C@@H](CCCNC(=N)N)C(=O)N[C@@H](CCC(N)=O)C(=O)N[C@@H](CCCNC(=N)N)C(=O)N[C@@H](Cc1ccc(O)cc1)C(N)=O)[C@@H](C)O)C(C)C)CC(C)C (H-[X3]([Ser-Ala-Ac])HYLNLVTRQRY-NH2) | 8.56 | 7.23 | 6.13 |  |  |  |
| CC(=O)N[C@@H](C)C(=O)N[C@@H](CO)C(=O)N[C@@H](CC(C)C)C(=O)N[C@@H](CCCN=C(N)N)CN[C@@H](Cc1c[nH]cn1)C(=O)N[C@@H](Cc1ccc(O)cc1)C(=O)N[C@@H](CC(C)C)C(=O)N[C@@H](CC(N)=O)C(=O)N[C@@H](CC(C)C)C(=O)N[C@H](C(=O)N[C@H](C(=O)N[C@@H](CCCN=C(N)N)C(=O)N[C@@H](CCC(N)=O)C(=O)N[C@@H](CCCN=C(N)N)C(=O)N[C@@H](Cc1ccc(O)cc1)C(N)=O)[C@@H](C)O)C(C)C (H-[X4]([Leu-Ser-Ala-Ac])YLNLVTRQRY-NH2) | 8.37 | 7.39 | < 6.00 |  |  |  |
| CC(=O)N[C@@H](C)C(=O)N[C@@H](CO)C(=O)N[C@@H](CSSC[C@H](NC(=O)[C@H](CO)NC(=O)[C@H](C)NC(C)=O)C(=O)N[C@@H](CCCNC(=N)N)C(=O)N[C@@H](Cc1cnc[nH]1)C(=O)N[C@@H](Cc1ccc(O)cc1)C(=O)N[C@@H](CC(C)C)C(=O)N[C@@H](CC(N)=O)C(=O)N[C@@H](CC(C)C)C(=O)N[C@H](C(=O)N[C@H](C(=O)N[C@@H](CCCNC(=N)N)C(=O)N[C@@H](CCC(N)=O)C(=O)N[C@@H](CCCNC(=N)N)C(=O)N[C@@H](Cc1ccc(O)cc1)C(N)=O)[C@@H](C)O)C(C)C)C(=O)N[C@@H](CCCNC(=N)N)C(=O)N[C@@H](Cc1cnc[nH]1)C(=O)N[C@@H](Cc1ccc(O)cc1)C(=O)N[C@@H](CC(C)C)C(=O)N[C@@H](CC(N)=O)C(=O)N[C@@H](CC(C)C)C(=O)N[C@H](C(=O)N[C@H](C(=O)N[C@@H](CCCNC(=N)N)C(=O)N[C@@H](CCC(N)=O)C(=O)N[C@@H](CCCNC(=N)N)C(=O)N[C@@H](Cc1ccc(O)cc1)C(N)=O)[C@@H](C)O)C(C)C (I: Ac-ASCRHYLNLVTRQRY-NH2 / II: Ac-ASCRHYLNLVTRQRY-NH2; disulfide I:3-II:3) [listing 2 of 2 here] |  |  |  |  |  | 0.000365 µmol/kg |
| Ac-ASLRAFLNLVTRQRY-NH2 | 8.28 | 8.42 | 6.17 |  |  |  |
| Ac-ASLRHYWNWVTRQRY-NH2 | 8.97 | 8.50 | 6.63 |  |  |  |
| Ac-ASWRHYLNLVTRQRY-NH2 |  |  |  | 8.68 |  |  |

Further molecules by rising pIC50 [2], results first:

| pIC50 [1] | pIC50 [2] | pIC50 [3] | pIC50 [4] | pIC50 ([3]; sk-n-mc) | Molecule | ED50 (Rattus norvegicus) |
| --- | --- | --- | --- | --- | --- | --- |
| 8.47 | 8.57 | 7.31 |  |  | Ac-YSLRHFLNLVTRQRY-NH2 |  |
| 9.00 | 8.58 |  |  | 6.59 | CC(=O)N[C@@H](C)C(=O)N[C@@H](CO)C(=O)N[C@@H](CC(C)C)C(=O)N[C@@H](CCCN=C(N)N)C(=O)N[C@@H](Cc1c[nH]cn1)C(=O)N[C@@H](Cc1ccsc1)C(=O)N[C@@H](CC(C)C)C(=O)N[C@@H](CC(N)=O)C(=O)N[C@@H](CC(C)C)C(=O)N[C@H](C(=O)N[C@H](C(=O)N[C@@H](CCCN=C(N)N)C(=O)N[C@@H](CCC(N)=O)C(=O)N[C@@H](CCCN=C(N)N)C(=O)N[C@@H](Cc1ccc(O)cc1)C(N)=O)[C@@H](C)O)C(C)C (Ac-ASLRH[3Thi]LNLVTRQRY-NH2) |  |
| 8.64 | 8.74 | 6.12 |  |  | Ac-ASLRHFLNLVTRQRY-NH2 |  |
| 7.85 | 8.94 | < 5.00 |  |  | Ac-ASLRHFLNLVTRQRF-NH2 |  |
| 9.22 | 9.01 | 6.60 |  |  | CC(=O)N[C@@H](C)C(=O)N[C@@H](CO)C(=O)N[C@@H](CC(C)C)C(=O)N[C@@H](CCCN=C(N)N)C(=O)N[C@@H](Cc1c[nH]cn1)C(=O)N[C@@H](Cc1ccc(O)cc1)C(=O)N[C@@H](CC(C)C)C(=O)N[C@@H](CC(N)=O)C(=O)N[C@@H](Cc1c[nH]c2ccccc12)C(=O)N[C@H](C(=O)N[C@H](C(=O)N[C@@H](CCCN=C(N)N)C(=O)N[C@@H](CCC(N)=O)C(=O)N[C@@H](CCCN=C(N)N)C(=O)N[C@@H](Cc1ccc(O)cc1)C(N)=O)[C@@H](C)O)C(C)C | 2.1e-06 µmol/kg |
| 9.20 | 9.41 | 6.96 |  |  | CC(=O)N[C@@H](C)C(=O)N[C@@H](CO)C(=O)N[C@@H](CSSC[C@H](NC(=O)[C@H](CO)NC(=O)[C@H](C)NC(C)=O)C(=O)N[C@@H](CCCNC(=N)N)C(=O)N[C@@H](Cc1cnc[nH]1)C(=O)N[C@@H](Cc1ccc(O)cc1)C(=O)N[C@@H](CC(C)C)C(=O)N[C@@H](CC(N)=O)C(=O)N[C@@H](CC(C)C)C(=O)N[C@H](C(=O)N[C@H](C(=O)N[C@@H](CCCNC(=N)N)C(=O)N[C@@H](CCC(N)=O)C(=O)N[C@@H](CCCNC(=N)N)C(=O)N[C@@H](Cc1ccc(O)cc1)C(N)=O)[C@@H](C)O)C(C)C)C(=O)N[C@@H](CCCNC(=N)N)C(=O)N[C@@H](Cc1cnc[nH]1)C(=O)N[C@@H](Cc1ccc(O)cc1)C(=O)N[C@@H](CC(C)C)C(=O)N[C@@H](CC(N)=O)C(=O)N[C@@H](CC(C)C)C(=O)N[C@H](C(=O)N[C@H](C(=O)N[C@@H](CCCNC(=N)N)C(=O)N[C@@H](CCC(N)=O)C(=O)N[C@@H](CCCNC(=N)N)C(=O)N[C@@H](Cc1ccc(O)cc1)C(N)=O)[C@@H](C)O)C(C)C (I: Ac-ASCRHYLNLVTRQRY-NH2 / II: Ac-ASCRHYLNLVTRQRY-NH2; disulfide I:3-II:3) [listing 1 of 2 here] |  |

— ChEMBL document CHEMBL1133640, “Structure-activity studies including a Psi(CH(2)-NH) scan of peptide YY (PYY) active site, PYY(22-36), for interaction with rat intestinal PYY receptors: development of analogues with potent in vivo activity in the intestine” (J Med Chem, 2000)
